Key:
[1] = Displacement of [3H]-DTG from sigma-2 receptor in Dunkin Hartley guinea pig brain membrane after 120 mins by liquid scintillation counting analysis in presence of (+)-SKF10047; parameters: species or system Cavia porcellus
[2] = Acute toxicity in po dosed Kun Ming mouse after 24 hrs; assay type: organism-based; conditions: in vivo
Mus musculus [3] = experiment: Antinociceptive activity in Kun Ming mouse pain model assessed as reduction in licking and biting time during phase-2 at 80 mg/kg, ip administered 15 mins prior to formalin challenge relative to vehicle-treated control; assay type: functional; conditions: route intraperitoneal
Summary of the method: (§1)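 Kun Ming mice (20 ± 2.0 g), 10–12 per group, given vehicle (30% PEG 400) or drug ip at 10 mL/kg 15 min before intraplantar formalin. Time spent licking or biting the injected paw scored at 0–5 min (phase I) and 15–45 min (phase II). Effect (%) = (LTV − LTD)/LTV × 100.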

Mus musculus [4] = experiment: Antinociceptive activity in ip dosed Kun Ming mouse pain model assessed as reduction in licking and biting time during phase-1 administered 15 mins prior to formalin challenge relative to vehicle-treated control; assay type: functional; summary of the method: as §1
Mus musculus [5] = experiment: Antinociceptive activity in ip dosed Kun Ming mouse pain model assessed as reduction in licking and biting time during phase-2 administered 15 mins prior to formalin challenge relative to vehicle-treated control; assay type: functional; summary of the method: as §1
Rattus norvegicus [6] = experiment: Antineuropathic pain activity in po dosed Sprague-Dawley rat chronic constriction injury model assessed as inhibition of mechanical allodynia measured on day 15 relative to sham-treated control; assay type: functional
Summary of the method: (§2)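 Sprague-Dawley rats, sciatic nerve chronic constriction injury (four loose 4-0 silk ligatures, chloral hydrate anaesthesia); sham has nerve exposed without ligation. Model confirmed on day 14. Oral dosing in 0.5% methylcellulose, 10 mL/kg, twice daily on days 15–18. Read after first dose (day 15) and last dose (day 18). Von Frey withdrawal threshold and radiant-heat plantar withdrawal latency (30 s cutoff), each paw sampled four times and averaged; 10 rats/group.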

Rattus norvegicus [7] = experiment: Antineuropathic pain activity in po dosed Sprague-Dawley rat chronic constriction injury model assessed as inhibition of thermal hypersensitivity measured on day 15 relative to sham-treated control; assay type: functional; summary of the method: as §2
Rattus norvegicus [8] = experiment: Antineuropathic pain activity in po dosed Sprague-Dawley rat chronic constriction injury model assessed as inhibition of mechanical allodynia measured on day 18 by repeated dose treatment assay relative to sham-treated control; assay type: functional; summary of the method: as §2
Rattus norvegicus [9] = experiment: Antineuropathic pain activity in po dosed Sprague-Dawley rat chronic constriction injury model assessed as inhibition of thermal hypersensitivity measured on day 18 by repeated dose treatment assay relative to sham-treated control; assay type: functional; summary of the method: as §2
Mus musculus [10] = experiment: Toxicity in Kun Ming mouse at 20 to 80 mg/kg, ip measured after 30 to 120 mins by rotarod test; assay type: organism-based; parameters: route intraperitoneal; conditions: in vivo
Summary of the method: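 Rotarod test in Kun Ming mice pretrained to stay 300 s at 10 rpm. Latency to fall from drum turning at 10 rpm measured 30, 60, 90 and 120 min after ip dosing; 8–10 mice per group.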

[11] = Tmax in Sprague-Dawley rat at 320 mg/kg, po by HPLC/MS/MS analysis; assay type: ADME, organism-based; parameters: dose 320 mg/kg, route oral; conditions: in vivo
Summary of the method: (§3)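 Sprague-Dawley rats (250 ± 5.0 g), n = 8/group, dosed iv via lateral tail vein at 16 mg/kg in 100% saline or by oral gavage at 320 mg/kg as suspension in 0.5% methylcellulose. Serial tail-vein blood into heparinized tubes at 30 min, 1, 2, 3, 4, 5, 6, 7 and 24 h. Plasma treated by acetonitrile protein precipitation, then HPLC/MS on C18 column, 40 °C.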

[12] = AUC (0 to 24 hrs) in Sprague-Dawley rat at 320 mg/kg, po by HPLC/MS/MS analysis; assay type: ADME, organism-based; parameters: time < 24 hr, dose 320 mg/kg, route oral; conditions: plasma; summary of the method: as §3
[13] = AUC (0 to infinity) in Sprague-Dawley rat at 320 mg/kg, po by HPLC/MS/MS analysis; assay type: ADME, organism-based; parameters: dose 320 mg/kg, route oral, time infinity; conditions: plasma; summary of the method: as §3
[14] = Oral bioavailability in Sprague-Dawley rat at 320 mg/kg; assay type: ADME, organism-based; conditions: in vivo
[15] = target: T1, 5-hydroxytryptamine receptor 1A (Rattus norvegicus) (UniProt P19327); experiment: Displacement of [3H]-8-OH-DPAT from rat cerebral cortex 5-HT1A receptor at 1 uM after 30 mins by liquid scintillation counting analysis; assay type: tissue-based
T1 sequence (whole entry): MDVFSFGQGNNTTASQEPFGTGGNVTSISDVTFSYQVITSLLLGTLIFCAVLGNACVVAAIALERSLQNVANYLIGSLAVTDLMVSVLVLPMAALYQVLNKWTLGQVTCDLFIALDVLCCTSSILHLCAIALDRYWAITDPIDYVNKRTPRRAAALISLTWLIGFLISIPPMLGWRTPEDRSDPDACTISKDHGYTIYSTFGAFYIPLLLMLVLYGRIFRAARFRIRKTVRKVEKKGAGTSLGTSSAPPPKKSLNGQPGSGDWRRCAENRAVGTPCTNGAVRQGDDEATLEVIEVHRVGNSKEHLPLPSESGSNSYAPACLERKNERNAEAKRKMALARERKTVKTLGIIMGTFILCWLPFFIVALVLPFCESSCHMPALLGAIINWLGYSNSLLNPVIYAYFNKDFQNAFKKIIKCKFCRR

[16] = target: 5-hydroxytryptamine receptor 2A (Rattus norvegicus) (UniProt P14842); experiment: Displacement of [3H]-ketanserin from rat cerebral cortex 5-HT2A receptor at 1 uM after 15 mins by liquid scintillation counting analysis; assay type: tissue-based
[17] = target: Sodium-dependent serotonin transporter (Rattus norvegicus) (UniProt P31652); experiment: Displacement of [3H]-paroxetine from rat cerebral cortex serotonin HT transporter at 1 uM after 10 mins by liquid scintillation counting analysis; assay type: tissue-based
[18] = target: Norepinephrine transporter (Rattus norvegicus) (UniProt Q9WTR4); experiment: Displacement of [N-methyl-3H]-nisoxetine from rat hippocampal membrane Noradrenaline transporter at 1 uM after 8 hrs by liquid scintillation counting analysis; assay type: tissue-based; conditions: Hippocampus
[19] = target: Histamine H1 receptor (Cavia porcellus) (UniProt P31389); experiment: Displacement of [3H]-mepyramine from guinea pig cerebellum histamine H1 receptor at 1 uM after 60 mins by liquid scintillation counting analysis
[20] = target: Adrenergic receptor alpha-1 (Rattus norvegicus) (UniProt P15823+P23944+P43140); experiment: Displacement of [3H]-prazosin from rat cerebral cortex adrenergic alpha-1 receptor at 1 uM after 60 mins by liquid scintillation counting analysis; assay type: tissue-based
[21] = target: Adrenergic receptor alpha-2 (Rattus norvegicus) (UniProt P22086+P19328+P22909); experiment: Displacement of [3H]-rauwolscine from rat cerebral cortex adrenergic alpha-2 receptor at 1 uM after 60 mins by liquid scintillation counting analysis; assay type: tissue-based
[22] = target: Mu-type opioid receptor (Homo sapiens) (UniProt P35372); experiment: Displacement of [3H]-diprenorphine from human mu-opioid receptor at 1 uM after 150 mins by liquid scintillation counting analysis
[23] = target: Cannabinoid receptor 2 (Homo sapiens) (UniProt P34972); experiment: Displacement of [3H]-CP-55940 from human CB2 receptor expressed in HEK cells at 1 uM after 90 mins by liquid scintillation counting analysis; assay type: cell-based; conditions: HEK293
[24] = AUC (0 to 24 hrs) in Sprague-Dawley rat at 16 mg/kg, iv by HPLC/MS/MS analysis; conditions: plasma

Sequence of 5-hydroxytryptamine receptor 2A (Rattus norvegicus) (P14842 whole entry): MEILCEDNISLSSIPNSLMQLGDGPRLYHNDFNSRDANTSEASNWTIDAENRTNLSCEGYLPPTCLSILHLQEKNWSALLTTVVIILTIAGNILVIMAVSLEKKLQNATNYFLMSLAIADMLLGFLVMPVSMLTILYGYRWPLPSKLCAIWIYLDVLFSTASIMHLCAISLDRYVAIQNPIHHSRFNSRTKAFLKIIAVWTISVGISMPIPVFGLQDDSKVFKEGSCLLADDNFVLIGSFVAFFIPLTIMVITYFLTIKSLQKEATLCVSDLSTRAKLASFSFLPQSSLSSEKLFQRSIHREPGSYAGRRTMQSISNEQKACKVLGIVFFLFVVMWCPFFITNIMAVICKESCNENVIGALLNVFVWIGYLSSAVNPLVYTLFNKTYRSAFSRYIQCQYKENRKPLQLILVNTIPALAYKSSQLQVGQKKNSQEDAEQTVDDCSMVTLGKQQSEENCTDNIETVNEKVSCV
Sequence of Sodium-dependent serotonin transporter (Rattus norvegicus) (P31652 whole entry): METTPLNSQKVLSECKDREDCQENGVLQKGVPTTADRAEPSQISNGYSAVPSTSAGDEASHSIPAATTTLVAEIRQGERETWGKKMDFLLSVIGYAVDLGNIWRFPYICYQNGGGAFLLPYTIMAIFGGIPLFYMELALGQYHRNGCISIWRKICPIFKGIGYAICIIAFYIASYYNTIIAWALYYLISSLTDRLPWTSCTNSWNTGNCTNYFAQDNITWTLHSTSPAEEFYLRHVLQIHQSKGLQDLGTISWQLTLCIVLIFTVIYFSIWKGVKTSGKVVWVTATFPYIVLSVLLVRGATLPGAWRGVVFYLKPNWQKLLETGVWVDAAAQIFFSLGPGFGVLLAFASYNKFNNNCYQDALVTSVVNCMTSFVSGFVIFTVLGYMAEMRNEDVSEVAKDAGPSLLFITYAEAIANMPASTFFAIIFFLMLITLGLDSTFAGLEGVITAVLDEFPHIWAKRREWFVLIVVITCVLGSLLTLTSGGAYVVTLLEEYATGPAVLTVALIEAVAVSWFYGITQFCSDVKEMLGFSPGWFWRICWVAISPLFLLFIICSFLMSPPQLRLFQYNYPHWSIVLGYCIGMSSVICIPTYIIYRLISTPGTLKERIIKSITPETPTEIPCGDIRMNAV
Sequence of Mu-type opioid receptor (Homo sapiens) (P35372 whole entry): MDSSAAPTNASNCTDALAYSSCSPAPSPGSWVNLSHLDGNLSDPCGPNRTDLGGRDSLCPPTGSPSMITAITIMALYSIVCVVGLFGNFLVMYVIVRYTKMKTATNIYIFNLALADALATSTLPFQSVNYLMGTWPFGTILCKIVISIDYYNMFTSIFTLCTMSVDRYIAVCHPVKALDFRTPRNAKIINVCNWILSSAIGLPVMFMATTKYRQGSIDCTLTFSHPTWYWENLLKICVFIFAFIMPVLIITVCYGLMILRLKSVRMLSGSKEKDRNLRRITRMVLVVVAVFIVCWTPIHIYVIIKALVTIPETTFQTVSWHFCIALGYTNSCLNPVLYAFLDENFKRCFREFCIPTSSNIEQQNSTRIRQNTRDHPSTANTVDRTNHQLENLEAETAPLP
Sequence of Cannabinoid receptor 2 (Homo sapiens) (P34972 whole entry): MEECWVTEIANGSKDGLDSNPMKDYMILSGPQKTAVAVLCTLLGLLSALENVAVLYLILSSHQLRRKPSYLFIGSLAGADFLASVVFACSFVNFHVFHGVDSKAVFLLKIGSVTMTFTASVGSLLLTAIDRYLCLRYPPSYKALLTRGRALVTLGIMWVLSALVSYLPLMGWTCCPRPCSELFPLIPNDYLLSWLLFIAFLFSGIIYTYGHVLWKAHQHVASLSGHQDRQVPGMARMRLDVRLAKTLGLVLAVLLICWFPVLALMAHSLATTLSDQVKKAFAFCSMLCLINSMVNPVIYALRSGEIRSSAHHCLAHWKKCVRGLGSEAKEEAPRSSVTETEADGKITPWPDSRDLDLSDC
Sequence of Norepinephrine transporter (Rattus norvegicus) (Q9WTR4 as listed by the source): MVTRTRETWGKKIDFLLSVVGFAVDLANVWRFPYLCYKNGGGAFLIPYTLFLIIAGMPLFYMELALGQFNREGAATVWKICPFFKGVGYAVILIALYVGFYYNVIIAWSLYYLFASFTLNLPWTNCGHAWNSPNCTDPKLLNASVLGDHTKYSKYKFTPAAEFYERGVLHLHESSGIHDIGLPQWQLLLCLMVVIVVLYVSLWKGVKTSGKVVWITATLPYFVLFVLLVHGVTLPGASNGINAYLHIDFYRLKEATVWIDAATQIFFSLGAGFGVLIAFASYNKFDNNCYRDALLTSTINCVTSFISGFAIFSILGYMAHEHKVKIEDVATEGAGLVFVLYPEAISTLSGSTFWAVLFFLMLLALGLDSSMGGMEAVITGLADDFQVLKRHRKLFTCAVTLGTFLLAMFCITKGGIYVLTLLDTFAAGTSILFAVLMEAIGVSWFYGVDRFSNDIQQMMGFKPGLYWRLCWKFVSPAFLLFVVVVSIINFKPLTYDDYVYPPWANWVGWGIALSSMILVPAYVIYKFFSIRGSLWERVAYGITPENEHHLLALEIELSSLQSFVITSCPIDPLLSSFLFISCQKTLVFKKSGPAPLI
Sequence of Histamine H1 receptor (Cavia porcellus) (P31389 whole entry): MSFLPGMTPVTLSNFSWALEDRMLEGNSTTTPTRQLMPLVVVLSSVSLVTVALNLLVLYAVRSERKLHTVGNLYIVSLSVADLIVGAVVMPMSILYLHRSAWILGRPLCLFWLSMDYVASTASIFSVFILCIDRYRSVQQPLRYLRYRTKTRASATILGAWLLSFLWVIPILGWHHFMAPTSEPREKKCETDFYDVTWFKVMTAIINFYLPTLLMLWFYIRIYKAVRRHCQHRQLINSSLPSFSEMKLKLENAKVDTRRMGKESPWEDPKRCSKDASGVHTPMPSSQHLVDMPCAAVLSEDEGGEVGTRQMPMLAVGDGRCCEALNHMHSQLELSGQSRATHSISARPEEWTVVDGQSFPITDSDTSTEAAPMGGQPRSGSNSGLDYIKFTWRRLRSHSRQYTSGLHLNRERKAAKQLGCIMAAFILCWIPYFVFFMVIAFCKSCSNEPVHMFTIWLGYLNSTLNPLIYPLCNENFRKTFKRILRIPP

Cc1nc(-c2ccc(Cl)cc2)nc(OCCCN2CCCCC2)c1Cl
Ki [1]: 1420 nM | LD50 at 24 h [2]: > 2000 mg/kg | Time (Mus musculus [3]): 37.41 s | Activity (Mus musculus [4]): Dose-dependent effect | ED50 (Mus musculus [4]): 48.4 mg/kg | Activity (Mus musculus [5]): Dose-dependent effect | ED50 (Mus musculus [5]): 42.1 mg/kg | inhibition (Rattus norvegicus [6]): Dose-dependent effect | ED50 (Rattus norvegicus [6]; 360 h): 58.2 mg/kg | inhibition (Rattus norvegicus [7]): Dose-dependent effect | ED50 (Rattus norvegicus [7]; 360 h): 47.2 mg/kg | inhibition (Rattus norvegicus [8]): Dose-dependent effect | ED50 (Rattus norvegicus [8]; 432 h): 61.8 mg/kg | inhibition (Rattus norvegicus [9]): Dose-dependent effect | ED50 (Rattus norvegicus [9]; 432 h): 50.2 mg/kg | Activity (Mus musculus [10]): Non-toxic | Tmax [11]: 30 min | AUC(0-t) at 24 h [12]: 54700 ng·h/mL | AUC(0-inf) [13]: 55400 ng·h/mL | bioavailability [14]: 75.1% | inhibition [15]: < 50% | inhibition [16]: < 50% | inhibition [17]: < 50% | inhibition [18]: < 50% | inhibition [19]: < 50% | inhibition [20]: < 50% | inhibition [21]: < 50% | inhibition [22]: < 50% | inhibition [23]: < 50% | AUC(0-t) at 24 h [24]: 3300 ng·h/mL

Reference: ChEMBL document CHEMBL3351343, “Synthesis and biological evaluation of novel sigma-1 receptor antagonists based on pyrimidine scaffold as agents for treating neuropathic pain” (J Med Chem, 2014)
